# Measured values as given in PMC3822625 (Journal of Cellular and Molecular Medicine, 2010).
# Experiments:
# P-gp = P-gp (Homo sapiens, UniProt P08183); assay: Calcein-AM assay by flow cytometry in CEM/ADR5000 cells; settings: CCRF-CEM and CEM/ADR5000 cells, result in words
# [1] = test system: Tg(fli1:EGFP) zebrafish embryos; assay: Zebrafish embryo in vivo angiogenesis assay
# [2] = target: P-gp expressed in porcine capillaries (Sus scrofa, UniProt K7GMM7); assay: NBD-CSA transport in porcine brain capillaries; assay type: cell-based; settings: confocal microscopy, result in words
# Outline: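 Porcine brain capillaries incubated with test compound and the fluorescent P-gp substrate NBD-CSA. Transport into the capillary lumen imaged by confocal microscopy (transmitted light, fluorescence, overlay) and quantified by fluorospectrometry. Negative-control capillaries stained with NBD-CSA only, same time course.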
# Sequence of P-gp (P08183 whole entry): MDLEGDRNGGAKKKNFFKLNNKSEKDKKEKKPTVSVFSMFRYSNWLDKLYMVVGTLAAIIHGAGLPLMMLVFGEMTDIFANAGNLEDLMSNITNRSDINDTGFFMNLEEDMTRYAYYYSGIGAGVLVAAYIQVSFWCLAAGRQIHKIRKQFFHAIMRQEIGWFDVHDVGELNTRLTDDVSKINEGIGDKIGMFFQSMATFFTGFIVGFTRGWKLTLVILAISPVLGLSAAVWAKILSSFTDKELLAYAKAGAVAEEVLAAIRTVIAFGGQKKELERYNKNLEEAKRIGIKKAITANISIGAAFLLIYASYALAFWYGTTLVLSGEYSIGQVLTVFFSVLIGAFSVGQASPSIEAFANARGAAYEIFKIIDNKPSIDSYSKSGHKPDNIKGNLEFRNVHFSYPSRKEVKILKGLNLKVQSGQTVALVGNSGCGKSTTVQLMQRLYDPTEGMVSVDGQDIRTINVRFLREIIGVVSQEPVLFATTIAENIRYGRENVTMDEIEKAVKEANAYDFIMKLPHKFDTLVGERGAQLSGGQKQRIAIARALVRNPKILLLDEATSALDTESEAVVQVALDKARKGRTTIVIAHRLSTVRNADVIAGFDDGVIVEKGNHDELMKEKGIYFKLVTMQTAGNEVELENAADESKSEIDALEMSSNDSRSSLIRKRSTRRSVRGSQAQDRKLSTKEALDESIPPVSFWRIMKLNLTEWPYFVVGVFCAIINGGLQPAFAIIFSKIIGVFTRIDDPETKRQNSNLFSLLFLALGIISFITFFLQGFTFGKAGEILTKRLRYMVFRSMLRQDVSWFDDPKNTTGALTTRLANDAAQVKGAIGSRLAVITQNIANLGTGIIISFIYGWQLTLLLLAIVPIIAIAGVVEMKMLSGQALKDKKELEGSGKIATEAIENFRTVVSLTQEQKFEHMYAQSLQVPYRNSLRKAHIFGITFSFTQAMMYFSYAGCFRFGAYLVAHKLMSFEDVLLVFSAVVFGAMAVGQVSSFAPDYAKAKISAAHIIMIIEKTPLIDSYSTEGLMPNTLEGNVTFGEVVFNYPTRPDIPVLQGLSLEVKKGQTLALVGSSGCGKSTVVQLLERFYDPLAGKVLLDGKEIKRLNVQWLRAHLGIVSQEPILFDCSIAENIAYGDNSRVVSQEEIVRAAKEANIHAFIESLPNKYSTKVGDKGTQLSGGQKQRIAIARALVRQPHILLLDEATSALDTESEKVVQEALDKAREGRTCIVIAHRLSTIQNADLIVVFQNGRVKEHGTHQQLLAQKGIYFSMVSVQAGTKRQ
# Sequence of P-gp expressed in porcine capillaries (K7GMM7 1-1248): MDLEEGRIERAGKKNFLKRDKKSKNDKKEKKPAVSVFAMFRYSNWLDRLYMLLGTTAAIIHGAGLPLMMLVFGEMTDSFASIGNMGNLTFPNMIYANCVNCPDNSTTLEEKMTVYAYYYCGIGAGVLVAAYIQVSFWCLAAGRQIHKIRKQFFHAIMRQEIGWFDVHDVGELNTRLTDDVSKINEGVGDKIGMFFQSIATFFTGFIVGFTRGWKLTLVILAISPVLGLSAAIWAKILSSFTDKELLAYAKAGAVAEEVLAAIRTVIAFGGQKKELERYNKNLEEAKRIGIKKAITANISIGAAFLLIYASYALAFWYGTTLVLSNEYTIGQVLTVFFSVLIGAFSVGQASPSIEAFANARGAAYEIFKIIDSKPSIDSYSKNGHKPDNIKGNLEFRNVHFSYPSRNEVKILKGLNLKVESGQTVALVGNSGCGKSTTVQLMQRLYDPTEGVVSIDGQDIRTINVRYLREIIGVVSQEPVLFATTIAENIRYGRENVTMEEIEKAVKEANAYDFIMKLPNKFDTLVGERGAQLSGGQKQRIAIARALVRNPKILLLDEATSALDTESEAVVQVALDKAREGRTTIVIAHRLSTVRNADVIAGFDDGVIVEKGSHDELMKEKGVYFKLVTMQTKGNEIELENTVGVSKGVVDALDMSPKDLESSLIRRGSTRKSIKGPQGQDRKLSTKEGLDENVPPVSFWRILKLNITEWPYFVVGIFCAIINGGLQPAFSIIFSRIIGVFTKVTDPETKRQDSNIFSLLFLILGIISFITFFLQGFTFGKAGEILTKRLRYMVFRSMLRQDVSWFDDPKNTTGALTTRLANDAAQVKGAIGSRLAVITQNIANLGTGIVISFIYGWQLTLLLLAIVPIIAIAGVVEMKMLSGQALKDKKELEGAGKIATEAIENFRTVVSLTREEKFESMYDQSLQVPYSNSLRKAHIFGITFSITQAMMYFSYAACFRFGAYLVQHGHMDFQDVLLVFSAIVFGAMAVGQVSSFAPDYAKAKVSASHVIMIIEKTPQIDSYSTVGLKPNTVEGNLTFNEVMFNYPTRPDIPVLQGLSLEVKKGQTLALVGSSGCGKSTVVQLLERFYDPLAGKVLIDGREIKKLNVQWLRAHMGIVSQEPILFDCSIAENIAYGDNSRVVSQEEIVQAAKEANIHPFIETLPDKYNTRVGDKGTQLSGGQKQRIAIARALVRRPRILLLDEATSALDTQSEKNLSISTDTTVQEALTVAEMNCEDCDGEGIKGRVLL
smiles,measurement,setting,value
"C[C@H]1[C@H](OC(=O)CCC(=O)O)O[C@@H]2O[C@@]3(C)CC[C@H]4[C@H](C)CC[C@@H]1[C@@]24OO3 [Artesunate, artesunate]",P-gp inhibition (calcein accumulation),P-gp,do not act as P-gp inhibitors
same,Dead = number of dead embryos up to 48 hpf,"[1]; 25 μg/ml, N=20 embryos",1
same,Dead = number of dead embryos up to 48 hpf,"[1]; 50 μg/ml, N=20 embryos",1
same,Dead = number of dead embryos up to 48 hpf,"[1]; 100 μg/ml, N=20 embryos",1
same,Dead = number of dead embryos up to 48 hpf,"[1]; 200 μg/ml, N=10 embryos",1
same,Anti-angiogenic effect,"[1]; overall assessment over the dose range, result in words",dose-dependent anti-angiogenic effects
"C[C@@H]1CC[C@H]2[C@@H](C)C(=O)O[C@@H]3O[C@@]4(C)CC[C@@H]1[C@]32OO4 [Compound 1, artemisinin]",P-gp inhibition (calcein accumulation),P-gp,do not act as P-gp inhibitors
"CC1=CO[C@@H]2O[C@@]3(C)CC[C@H]4[C@H](C)CC[C@@H]1[C@@]24OO3 [Compound 4, anhydrodihydroartemisinin]",Dead = number of dead embryos up to 48 hpf,"[1]; 50 μg/ml, N=10 embryos",2
same,Dead = number of dead embryos up to 48 hpf,"[1]; 75 μg/ml, N=10 embryos",5
C/C=C/C[C@@H](C)C(=O)[C@H]1C(=O)N[C@@H](C(C)C)C(=O)N(C)CC(=O)N(C)[C@@H](CC(C)C)C(=O)N[C@@H](C(C)C)C(=O)N(C)[C@@H](CC(C)C)C(=O)N[C@@H](C)C(=O)N[C@H](C)C(=O)N(C)[C@@H](CC(C)C)C(=O)N(C)[C@@H](CC(C)C)C(=O)N(C)[C@@H](C(C)C)C(=O)N1C [PSC-833],Inhibition of luminal P-gp (NBD-CSA transport),[2],inhibited
Cc1cc(C)c(/C=C2\C(=O)Nc3ccccc32)[nH]1 [SU5416],Formation of ISVs at 28 hpf,"[1]; 10 μg/ml, 28 hpf, result in words",completely blocked formation of ISVs
same,ISV sprouting at 48 hpf,"[1]; 10 μg/ml, 48 hpf, compared to control embryos, result in words",sprouted only minimally
same,Heart rate,"[1]; 10 μg/ml, result in words",not affected
same,Oedema,"[1]; 10 μg/ml, result in words",rarely observed
